Assay results published in ChEMBL document CHEMBL4002644, “Discovery of GBT440, an Orally Bioavailable R-State Stabilizer of Sickle Cell Hemoglobin” (ACS Med Chem Lett, 2017).
Active and inactive are the calls of the source. The rule behind the calls is not given here.

Experiments:
[1] = test system: Hemoglobin HbA (Homo sapiens), P69905+P68871 [E7V]; test: (§1) Induction of R-state stabilization of Hb betaGlu6Val mutant in sickle disease patient purified HbS/HbA mixture assessed as change from baseline of partial pressure of O2 at which HbS is 50% saturated with O2 at 30 uM preincubated for 45 mins followed by oxygenation for 10 mins and subsequent deoxygenation by hemoximetry relative to control
Summary of the method: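 Oxygen equilibrium curves were run on a Hemox Analyzer using Hb purified from sickle disease blood (an HbA/HbS mixture) at 25 μM. Compound was tested at 30 μM, or at 500 μM where noted. The read-out was the % change from baseline in the pO2 at which HbS is 50% saturated (Δp50).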

[2] = test system: Hemoglobin HbA (Homo sapiens), P69905+P68871 [E7V]; test: (§2) Induction of R-state stabilization of Hb betaGlu6Val mutant in sickle cell disease transfused human whole blood assessed as change from baseline of partial pressure of O2 at which HbS is 50% saturated with O2 at 1 mM preincubated for 45 mins followed by 20 mins oxygenation/deoxygenation cycle by hemoximetry relative to control
Summary of the method: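 Whole blood from transfused SCD subjects, at 20% hematocrit (Hb 1 mM), was run with compound at 1 mM. Oxygen equilibrium curves were measured by hemoximetry. The value is the % change from baseline in the pO2 giving 50% O2 saturation (Δp50).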

Homo sapiens = organism: Homo sapiens; test: Induction of R-state stabilization of sickle cell Hb betaGlu6Val mutant purified from sickle cell patient assessed as inhibition of KH2PO4-induced polymerization by measuring change from baseline of delay time for onset of polymerization at 75 uM preincubated for 1 hr followed by deoxygenation for …; parameters: scale not given: the % may be the effect or the level left
Rattus norvegicus = test: Dose normalized AUC (0 to infinity) in Sprague-Dawley rat at 7.2 to 120 mg/kg, po by LC-MS/MS analysis; type: ADME, organism-based; details: in vivo
Summary of the method: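 Rat oral PK: AUC(0–∞) divided by the oral dose, expressed as (ng·h/mL)/(mg/kg).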

Blood = test: Half life in Sprague-Dawley rat blood at 7.2 to 120 mg/kg, po by LC-MS/MS analysis; type: ADME, organism-based; details: in vivo
[3] = test system: Hemoglobin HbA (Homo sapiens), P69905+P68871 [E7V]; test: as §2, with “sickle” for “sickle cell”, “patient purified HbS/HbA mixture” for “transfused human whole blood”, “5” for “1”
[4] = test system: Hemoglobin HbA (Homo sapiens), P69905+P68871 [E7V]; test: as §1, with “100” for “30”, “20” for “oxygenation for 10”, “oxygenation/deoxygenation cycle” for “and subsequent deoxygenation”

Activity [1] [%]	Activity [2] [%]	Activity (Homo sapiens) [%]	SMILES	further results
3.5			COc1cc(C=O)c(OCc2cc(C#N)cn3ccnc23)cn1	
	80.6	136	CC(C)n1nccc1-c1ncccc1COc1ccccc1C=O	AUC/dose (Rattus norvegicus): 1059 ng·h/mL/mg/kg; t1/2 (Blood): 2.1 h
61.7	65.4	62.6	Cc1ccc(OCc2cccnc2-c2ccnn2C(C)C)c(C=O)n1	AUC/dose (Rattus norvegicus): 1710 ng·h/mL/mg/kg; t1/2 (Blood): 1.5 h
40.2			COc1cc(C=O)c(OCc2nccc3ccccc23)cn1	
29.4			COc1cc(C=O)c(OCc2cncc(-c3ccn(C)n3)c2)cn1	
54.5	55	131	COc1cncc(OCc2cccnc2-c2ccnn2C(C)C)c1C=O	AUC/dose (Rattus norvegicus): 36.4 ng·h/mL/mg/kg; t1/2 (Blood): 2.5 h
32.7			COc1cc(C=O)c(OCc2cccc3c2cnn3C)cn1	
11.2			COc1cc(C=O)c(OCc2cncc(-c3ccnn3C)c2)cn1	
32.7	64.7	105	COc1cc(C=O)c(OCc2cccnc2-c2ccnn2CCO)cn1	
55.9	68.9	77.8	COCCOc1cc(C=O)c(OCc2cccnc2-c2ccnn2C(C)C)cn1	AUC/dose (Rattus norvegicus): 1950 ng·h/mL/mg/kg; t1/2 (Blood): 1.5 h
14.2			COc1cc(C=O)c(OCc2cc3ccccc3nc2-c2ccn[nH]2)cn1	
2.8			COc1cc(C=O)c(OCc2cc(-c3ccn[nH]3)cn3ccnc23)cn1	
4			COc1cc(C=O)c(OCc2cc3ccccc3nc2Cl)cn1	
36			COc1cc(C=O)c(OCc2cccc3ncccc23)cn1	
53.3	56.4	70.3	CC(C)n1nccc1-c1ncccc1COc1cccnc1C=O	AUC/dose (Rattus norvegicus): 34.2 ng·h/mL/mg/kg; t1/2 (Blood): 0.7 h
27.4		64.5	COc1cc(C=O)c(OCc2cccnc2-c2c(C)cnn2C)cn1	
			O=Cc1ccc(CO)o1	Activity [3]: Active
33			COc1ccc(OCc2cccn3ccnc23)c(C=O)c1	Activity [4]: Active
51.7	43.1	64.5	COc1cc(C=O)c(OCc2cccnc2-c2[nH]ncc2C)cn1	
13.7			COc1cc(C=O)c(OCc2ccc3ccncc3c2)cn1	
29.1			COc1cc(C=O)c(OCc2c(-c3cc[nH]n3)ccn3ccnc23)cn1	
9			COc1cc(C=O)c(OCc2cncc(-c3ccn[nH]3)c2)cn1	
